Reference: ChEMBL document CHEMBL3739387, “Discovery and SAR of Novel and Selective Inhibitors of Urokinase Plasminogen Activator (uPA) with an Imidazo[1,2-a]pyridine Scaffold” (J Med Chem, 2015)
Calls of active or inactive are those of the source. No cut-off for these calls is given here.

How the values were obtained:
[1] = target: T1, Urokinase-type plasminogen activator (Homo sapiens, UniProt P00749); test: Inhibition of human uPA using pyro-Glu-Gly-Arg-pNA as substrate assessed as para-nitroaniline release from substrate measured for 5 mins by spectrophotometric assay
Plasminogen [2] = target: T2, Plasminogen (Homo sapiens, UniProt P00747); test: Inhibition of human plasma plasmin using pyroGlu-Pro-Arg-pNA-HCl as substrate at 100 uM measured for 5 mins by spectrophotometric assay; assay type: cell-free
Procedure, shortened: (§1)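 Plasmin purified from human plasma. Substrate pyroGlu-Pro-Arg-pNA (CS-21(66), Km 400 μM) at 400 μM in assay. HEPES pH 7.0, 37 °C, absorbance at 405 nm followed for 5 min, duplicates.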

[3] = target: T3, Coagulation factor VII (Homo sapiens) (UniProt P08709); test: Inhibition of purified human factor 7a using MeSO2-Cha-Abu-Arg-pNA as substrate at 100 uM measured for 5 mins by spectrophotometric assay
T3 sequence (whole entry): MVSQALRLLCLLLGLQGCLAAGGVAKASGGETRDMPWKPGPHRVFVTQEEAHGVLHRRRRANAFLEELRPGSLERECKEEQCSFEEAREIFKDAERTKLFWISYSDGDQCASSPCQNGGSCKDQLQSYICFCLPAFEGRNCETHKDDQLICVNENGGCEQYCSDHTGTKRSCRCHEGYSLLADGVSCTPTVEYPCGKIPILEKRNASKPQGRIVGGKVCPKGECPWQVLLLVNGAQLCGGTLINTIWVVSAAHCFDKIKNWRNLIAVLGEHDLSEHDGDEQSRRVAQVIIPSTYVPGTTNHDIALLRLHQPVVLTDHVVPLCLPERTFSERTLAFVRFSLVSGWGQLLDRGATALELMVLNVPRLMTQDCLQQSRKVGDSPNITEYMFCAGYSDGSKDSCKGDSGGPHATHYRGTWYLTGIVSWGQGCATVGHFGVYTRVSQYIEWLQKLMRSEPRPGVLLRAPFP
Procedure, shortened: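 Purified human plasma FVIIa with tissue factor (Innovin) present. MeSO2-Cha-Abu-Arg-pNA at 800 μM in assay. Buffer 50 mM HEPES pH 7.5, 100 mM NaCl, 5 mM CaCl2, 0.1% BSA.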

Plasma kallikrein [4] = target: T4, Plasma kallikrein (Homo sapiens, UniProt P03952); test: Inhibition of human plasma kallikrein using D-Pro-Phe-Arg-pNA-2HCl as substrate at 100 uM measured for 5 mins by spectrophotometric assay; assay type: cell-free
Procedure, shortened: (§2)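 Human plasma kallikrein, chromogenic substrate CS-31(02) (Km 269 μM) at 269 μM in assay. 50 mM HEPES at pH 7.4. Absorbance at 405 nm over 5 min at 37 °C, duplicates.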

[5] = target: T5, Tissue-type plasminogen activator (Homo sapiens, UniProt P00750); test: Inhibition of recombinant human tPA using H-D-Ile-Pro-L-Arg-pNA-2HCl as substrate at 100 uM measured for 5 mins by spectrophotometric assay
Target sequence in this assay (P00750 36-562 limits assumed): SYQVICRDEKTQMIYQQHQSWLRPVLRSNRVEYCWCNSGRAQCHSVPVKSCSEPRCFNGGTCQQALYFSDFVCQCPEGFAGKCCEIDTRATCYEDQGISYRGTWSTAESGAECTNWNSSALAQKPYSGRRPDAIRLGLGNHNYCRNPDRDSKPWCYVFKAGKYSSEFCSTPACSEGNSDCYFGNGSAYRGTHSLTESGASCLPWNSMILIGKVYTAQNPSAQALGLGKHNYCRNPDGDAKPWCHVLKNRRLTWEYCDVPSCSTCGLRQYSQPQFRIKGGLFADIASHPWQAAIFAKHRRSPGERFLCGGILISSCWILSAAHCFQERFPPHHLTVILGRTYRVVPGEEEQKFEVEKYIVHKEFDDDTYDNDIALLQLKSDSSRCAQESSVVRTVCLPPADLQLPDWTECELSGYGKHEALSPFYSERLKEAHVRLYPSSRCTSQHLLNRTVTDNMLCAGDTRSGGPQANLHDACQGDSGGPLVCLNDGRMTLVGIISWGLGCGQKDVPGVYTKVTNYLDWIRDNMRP

Prothrombin [6] = target: T6, Prothrombin (Homo sapiens, UniProt P00734); test: Inhibition of human plasma thrombin using pyroGlu-Pro-Arg-pNA-HCl as substrate at 100 uM measured for 5 mins by spectrophotometric assay; assay type: cell-free
Procedure, shortened: (§3)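 Thrombin from human plasma with pyroGlu-Pro-Arg-pNA (CS-21(66), Km 400 μM) at 415 μM in assay. 50 mM HEPES pH 8.2. pNA release at 405 nm over 5 min at 37 °C, in duplicate.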

Coagulation factor X [7] = target: T7, Coagulation factor X (Homo sapiens, UniProt P00742); test: Inhibition of purified human factor 10a using Suc-Ile-Glu(yPip)-GlyArg-pNa-HCl as substrate at 100 uM measured for 5 mins by spectrophotometric assay
Procedure, shortened: (§4)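 Purified human factor Xa, substrate Suc-Ile-Glu(γPip)-Gly-Arg-pNA (CS-11(32)) at 411 μM in assay. HEPES pH 8.2. Read at 405 nm for 5 min at 37 °C, duplicate wells.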

[8] = Inhibition of bovine pancreatic trypsin using Nalpha-benzoyl-D,L-Arg-pNA-HCl as substrate measured for 5 mins by spectrophotometric assay; set-up: species or system Bos taurus
Plasma kallikrein [9] = target: T4, Plasma kallikrein; test: Inhibition of human plasma kallikrein using D-Pro-Phe-Arg-pNA-2HCl as substrate measured for 5 mins by spectrophotometric assay; assay type: cell-free; procedure, shortened: as §2
Coagulation factor X [10] = target: T7, Coagulation factor X; test: Inhibition of purified human factor 10a using Suc-Ile-Glu(gammaPip)-GlyArg-pNa-HCl as substrate measured for 5 mins by spectrophotometric assay; procedure, shortened: as §4
[11] = target: T5, Tissue-type plasminogen activator; test: Inhibition of recombinant human tPA using H-D-Ile-Pro-L-Arg-pNA-2HCl as substrate measured for 5 mins by spectrophotometric assay
Target sequence in this assay (P00750 whole entry): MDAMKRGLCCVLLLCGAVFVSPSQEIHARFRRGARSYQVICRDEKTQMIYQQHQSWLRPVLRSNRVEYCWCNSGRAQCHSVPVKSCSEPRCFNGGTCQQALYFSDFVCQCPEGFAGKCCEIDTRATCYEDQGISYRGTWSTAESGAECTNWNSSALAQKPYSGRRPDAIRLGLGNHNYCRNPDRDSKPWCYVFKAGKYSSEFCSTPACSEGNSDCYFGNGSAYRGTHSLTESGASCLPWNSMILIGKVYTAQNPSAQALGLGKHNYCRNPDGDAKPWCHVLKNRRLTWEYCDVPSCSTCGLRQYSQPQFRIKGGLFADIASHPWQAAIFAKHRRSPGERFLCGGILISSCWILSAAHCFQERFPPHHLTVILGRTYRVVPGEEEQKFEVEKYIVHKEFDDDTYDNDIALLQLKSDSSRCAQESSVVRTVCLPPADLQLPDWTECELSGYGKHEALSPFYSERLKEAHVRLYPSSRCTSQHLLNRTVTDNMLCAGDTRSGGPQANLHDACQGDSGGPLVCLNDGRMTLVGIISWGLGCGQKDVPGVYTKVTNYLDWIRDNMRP

Plasminogen [12] = target: T2, Plasminogen; test: Inhibition of human plasma plasmin using pyroGlu-Pro-Arg-pNA-HCl as substrate measured for 5 mins by spectrophotometric assay; assay type: cell-free; procedure, shortened: as §1
Prothrombin [13] = target: T6, Prothrombin; test: Inhibition of human plasma thrombin using pyroGlu-Pro-Arg-pNA-HCl as substrate measured for 5 mins by spectrophotometric assay; assay type: cell-free; procedure, shortened: as §3
[14] = target: T1, Urokinase-type plasminogen activator; test: Tight binding inhibition of human uPA using pyro-Glu-Gly-Arg-pNA as substrate assessed as para-nitroaniline release from substrate measured for 5 mins by spectrophotometry based enzyme kinetics assay
[15] = target: T1, Urokinase-type plasminogen activator; test: Slow dissociating inhibition of human uPA using pyro-Glu-Gly-Arg-pNA as substrate assessed as para-nitroaniline release from substrate measured for 5 mins by spectrophotometry based enzyme kinetics assay
Bos taurus = species: Bos taurus; test: Inhibition of bovine pancreatic trypsin using Na-benzoyl-D,L-Arg-pNA-HCl as substrate at 100 uM measured for 5 mins by spectrophotometric assay
[16] = target: T1, Urokinase-type plasminogen activator; test: Reversible inhibition of human uPA using pyro-Glu-Gly-Arg-pNA as substrate assessed as para-nitroaniline release from substrate measured for 5 mins by spectrophotometry based enzyme kinetics assay
[17] = target: T1, Urokinase-type plasminogen activator; test: Inhibition of human uPA

T2 sequence (P00747 97-580 limits assumed): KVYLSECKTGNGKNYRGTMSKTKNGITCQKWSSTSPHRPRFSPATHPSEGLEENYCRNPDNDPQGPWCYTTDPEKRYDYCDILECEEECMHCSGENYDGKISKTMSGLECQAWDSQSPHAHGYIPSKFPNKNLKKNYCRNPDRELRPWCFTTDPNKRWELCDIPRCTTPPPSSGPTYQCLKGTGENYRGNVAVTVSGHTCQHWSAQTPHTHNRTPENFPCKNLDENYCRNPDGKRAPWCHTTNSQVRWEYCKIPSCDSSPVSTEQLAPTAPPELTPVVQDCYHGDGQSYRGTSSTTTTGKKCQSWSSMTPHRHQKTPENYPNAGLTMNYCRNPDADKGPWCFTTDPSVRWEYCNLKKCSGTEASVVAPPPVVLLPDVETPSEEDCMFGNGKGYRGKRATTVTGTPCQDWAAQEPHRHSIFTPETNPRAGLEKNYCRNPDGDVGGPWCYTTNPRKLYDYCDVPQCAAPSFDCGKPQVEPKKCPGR
T2 sequence (P00747 581-810 limits assumed): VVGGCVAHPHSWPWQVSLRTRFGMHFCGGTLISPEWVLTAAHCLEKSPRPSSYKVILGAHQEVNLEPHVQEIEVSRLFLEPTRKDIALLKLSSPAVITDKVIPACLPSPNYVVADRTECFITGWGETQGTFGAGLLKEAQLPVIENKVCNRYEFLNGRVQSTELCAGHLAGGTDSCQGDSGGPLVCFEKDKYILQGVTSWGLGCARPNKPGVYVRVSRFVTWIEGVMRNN
T7 sequence (P00742 41-179 limits assumed): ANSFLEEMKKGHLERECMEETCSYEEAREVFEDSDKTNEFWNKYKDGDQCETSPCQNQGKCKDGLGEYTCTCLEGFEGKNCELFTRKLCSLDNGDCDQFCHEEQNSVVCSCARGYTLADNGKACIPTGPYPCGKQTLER
T7 sequence (P00742 235-488 limits assumed): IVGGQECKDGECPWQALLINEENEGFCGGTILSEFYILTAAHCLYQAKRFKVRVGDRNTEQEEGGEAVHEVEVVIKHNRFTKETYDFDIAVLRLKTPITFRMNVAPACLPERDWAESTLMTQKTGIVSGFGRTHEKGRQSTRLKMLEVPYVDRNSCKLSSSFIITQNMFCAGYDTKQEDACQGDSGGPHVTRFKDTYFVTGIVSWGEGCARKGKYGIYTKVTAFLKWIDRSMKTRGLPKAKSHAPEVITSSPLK
T4 sequence (P03952 20-390 limits assumed): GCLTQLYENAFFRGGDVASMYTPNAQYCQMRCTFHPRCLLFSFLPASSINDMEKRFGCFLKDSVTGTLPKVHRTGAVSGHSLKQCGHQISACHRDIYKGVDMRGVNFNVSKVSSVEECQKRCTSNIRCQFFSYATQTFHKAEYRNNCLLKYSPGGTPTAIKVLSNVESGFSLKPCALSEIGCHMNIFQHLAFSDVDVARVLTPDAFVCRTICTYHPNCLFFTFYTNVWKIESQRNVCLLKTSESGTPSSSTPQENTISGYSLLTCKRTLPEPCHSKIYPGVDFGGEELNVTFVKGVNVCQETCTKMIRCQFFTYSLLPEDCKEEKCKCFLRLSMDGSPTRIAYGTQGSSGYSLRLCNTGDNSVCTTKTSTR
T4 sequence (P03952 391-638 limits assumed): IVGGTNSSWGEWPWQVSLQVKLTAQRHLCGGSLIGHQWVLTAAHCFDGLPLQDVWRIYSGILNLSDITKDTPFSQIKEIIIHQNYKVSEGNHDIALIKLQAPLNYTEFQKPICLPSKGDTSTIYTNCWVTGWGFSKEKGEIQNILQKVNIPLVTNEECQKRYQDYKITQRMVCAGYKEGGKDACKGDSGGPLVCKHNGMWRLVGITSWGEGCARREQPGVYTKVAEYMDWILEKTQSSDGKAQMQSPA

N=C(N)Nc1ccc(CNc2c(-c3cc(Cl)cc(Cl)c3)nc3ccccn23)cc1
IC50 [1]: 99.2 µM

NC[C@H]1CC[C@H](Nc2cnc3ccccn23)CC1
IC50 [1]: 500 µM

Cc1ccc2nc(-c3cccnc3)c(NCc3ccc(NC(=N)N)cc3)n2c1
IC50 [1]: 23.9 µM

N=C(N)NCCCCNc1cnc2ccccn12
IC50 [1]: 200 µM

CCCCNC(=O)c1ccn2c(NCc3ccc(NC(=N)N)cc3)c(-c3cccnc3)nc2c1
IC50 [1]: 6.89 µM

N=C(N)NC(=O)c1nc(Cl)c(N)nc1N [AMILORIDE]
inhibition (Plasminogen [2]): 0% | inhibition [3]: 7.4% | inhibition (Plasma kallikrein [4]): 0% | inhibition [5]: 1% | inhibition (Prothrombin [6]): 5.2% | inhibition (Coagulation factor X [7]): 3.5% | IC50 [8]: 31.8 µM

Cc1cccn2c(NCc3ccc(NC(=N)N)cc3)c(-c3cccnc3)nc12
IC50 [1]: 27.4 µM

NCc1ccc(Nc2cnc3ccccn23)cc1
IC50 [1]: > 500 µM

N=C(N)Nc1ccc(CCNc2c(-c3cccc(Cl)c3)nc3cnccn23)cc1
IC50 [1]: 53.8 µM

N=C(N)c1ccc(/C=C2/N=C(c3ccccc3)OC2=O)cc1
IC50 (Plasma kallikrein [9]): 1340 nM | IC50 (Coagulation factor X [10]): 6.47 µM | IC50 [11]: 68.5 µM | IC50 [1]: 8.67 µM | inhibition [3]: 0% | IC50 (Plasminogen [12]): 340 nM | IC50 (Prothrombin [13]): 56.1 µM | IC50 [8]: 3.18 µM

CCc1ccc(-c2nc3ccccn3c2NCc2ccc(NC(=N)N)cc2)cc1
IC50 [1]: 63.9 µM

N=C(N)Nc1ccc(CNc2c(-c3cccnc3)nc3ccc(C(F)(F)F)cn23)cc1
IC50 [1]: 200 µM

CCOC(=O)c1ccc(OC(=O)CCCCCNC(=N)N)cc1 [GABEXATE]
IC50 (Plasma kallikrein [9]): 1350 nM | IC50 (Coagulation factor X [10]): 4.61 µM | IC50 [11]: 15.4 µM | IC50 [1]: 0.431 µM | IC50 (Plasminogen [12]): 1550 nM | IC50 (Prothrombin [13]): 0.687 µM | IC50 [8]: 7.12 µM

N=C(N)Nc1ccc(CNc2c(C3CCNCC3)nc3ccccn23)cc1
IC50 [1]: 250 µM

N=C(N)Nc1ccc(CNc2c(-c3ccccc3)nc3ccccn23)cc1
IC50 [1]: 30.1 µM

N=C(N)Nc1ccc(CNc2c(CN)nc3ccccn23)cc1
IC50 [1]: 9.3 µM

N=C(N)Nc1ccc(CNc2c(-c3cccnc3)nc3cc(C(=O)O)ccn23)cc1
IC50 [1]: 26.9 µM

N=C(N)Nc1ccc(CNc2c(-c3cccnc3)nc3ccc(C(N)=O)cn23)cc1
IC50 [1]: 27.3 µM

N=C(N)Nc1ccc(CNc2cnc3cc(C(=O)NCc4ccc(F)cc4)ccn23)cc1
IC50 [1]: 0.254 µM | inhibition (Plasminogen [2]): 8.3% | inhibition [3]: 4.2% | inhibition [14]: Active | inhibition (Plasma kallikrein [4]): 0% | inhibition [5]: 11.9% | inhibition (Prothrombin [6]): 19.5% | inhibition [15]: Active | inhibition (Bos taurus): 43.2% | inhibition (Coagulation factor X [7]): 45.7% | inhibition [16]: Active

CCc1nc2ccccn2c1NCCc1ccc(NC(=N)N)cc1
IC50 [1]: 150 µM

N=C(N)Nc1ccccc1
inhibition (Plasminogen [2]): 0% | inhibition [3]: 0% | inhibition (Plasma kallikrein [4]): 0% | inhibition [5]: 0% | inhibition (Prothrombin [6]): 0% | inhibition (Bos taurus): 38.8% | inhibition (Coagulation factor X [7]): 0%

N=C(N)Nc1ccc(CNc2cnc3ccccn23)cc1
IC50 [1]: 9.04 µM | inhibition (Plasminogen [2]): 29.8% | inhibition [3]: 2.5% | inhibition (Plasma kallikrein [4]): 39.4% | inhibition [5]: 33.6% | inhibition (Prothrombin [6]): 23% | inhibition (Coagulation factor X [7]): 42% | IC50 [8]: 115 µM

N=C(N)Nc1ccc(CNc2c(Cc3cccc(Cl)c3)nc3ccccn23)cc1
IC50 [1]: 18 µM

NCCOc1c(Cl)cc(Nc2cnc3ccccn23)cc1Cl
IC50 [1]: 500 µM

COC(=O)c1ccn2c(NCc3ccc(NC(=N)N)cc3)c(-c3cccnc3)nc2c1
IC50 [1]: 15 µM

N=C(N)Nc1ccc(CNc2cnc3cc(C(=O)NC4CCCC4)ccn23)cc1
IC50 [1]: 0.174 µM | inhibition (Plasminogen [2]): 0% | inhibition [3]: 4% | inhibition [14]: Active | inhibition (Plasma kallikrein [4]): 0% | inhibition [5]: 11.2% | inhibition (Prothrombin [6]): 17.8% | inhibition [15]: Active | inhibition (Bos taurus): 37.1% | inhibition (Coagulation factor X [7]): 47.8% | inhibition [16]: Active

CCc1nc2ccccn2c1NCc1ccc(NC(=N)N)cc1
IC50 [1]: 48.5 µM

N=C(N)Nc1ccc(CNc2c(-c3cccc(F)c3)nc3ccccn23)cc1
IC50 [1]: 100 µM

N=C(N)Nc1ccc(CNc2c(Cc3ccccc3)nc3ccccn23)cc1
IC50 [1]: 30.2 µM

NCCOc1ccc(Nc2cnc3ccccn23)cc1
IC50 [1]: > 1000 µM

Clc1ccc(OCCNc2cnc3ccccn23)c(Cl)c1
IC50 [1]: 250 µM

N=C(N)Nc1ccc(CNc2c(-c3ccc(F)cc3)nc3ccccn23)cc1
IC50 [1]: 125 µM

N=C(N)c1ccc(CNC(=O)[C@H](CO)NC(=O)[C@@H](CO)NS(=O)(=O)Cc2ccccc2)cc1
Ki [17]: 20 nM

CCCCNC(=O)c1ccc2nc(-c3cccnc3)c(NCc3ccc(NC(=N)N)cc3)n2c1
IC50 [1]: 60.8 µM

N=C(N)Nc1ccc(CNc2c(-c3cccnc3)nc3ccc(F)cn23)cc1
IC50 [1]: 57.6 µM

N=C(N)Nc1ccc(CNc2cnc3cc(C(=O)NC4CC4)ccn23)cc1
IC50 [1]: 0.184 µM | inhibition (Plasminogen [2]): 3.3% | inhibition [3]: 2.6% | inhibition [14]: Active | inhibition (Plasma kallikrein [4]): 0% | inhibition [5]: 0% | inhibition (Prothrombin [6]): 8% | inhibition [15]: Active | inhibition (Bos taurus): 46% | inhibition (Coagulation factor X [7]): 45.4% | inhibition [16]: Active

N=C(N)Nc1ccc(CNc2cnc3cc(C(=O)NCCO)ccn23)cc1
IC50 (Coagulation factor X [10]): 51.6 µM | IC50 [1]: 0.366 µM | inhibition (Plasminogen [2]): 15.6% | inhibition [3]: 5% | inhibition [14]: Active | inhibition (Plasma kallikrein [4]): 0% | inhibition [5]: 0% | inhibition (Prothrombin [6]): 4.7% | inhibition [15]: Active | inhibition (Bos taurus): 43.3% | inhibition [16]: Active

CN1CCN(CCNC(=O)c2ccn3c(NCc4ccc(NC(=N)N)cc4)cnc3c2)CC1
IC50 [1]: 0.404 µM | inhibition (Plasminogen [2]): 0% | inhibition [3]: 2% | inhibition [14]: Active | inhibition (Plasma kallikrein [4]): 0% | inhibition [5]: 2.8% | inhibition (Prothrombin [6]): 6.6% | inhibition [15]: Active | inhibition (Bos taurus): 32% | inhibition (Coagulation factor X [7]): 12.2% | inhibition [16]: Active

N=C(N)Nc1ccc(CCNc2cnc3ccccn23)cc1
IC50 [1]: 19.4 µM

N=C(N)Nc1ccc(CNc2c(-c3cccnc3)nc3ccccn23)cc1
IC50 [1]: 250 µM | inhibition (Plasminogen [2]): 0% | inhibition [3]: 0% | inhibition (Plasma kallikrein [4]): 0% | inhibition [5]: 9.4% | inhibition (Prothrombin [6]): 6.6% | inhibition (Bos taurus): 3.3% | inhibition (Coagulation factor X [7]): 24.6%
